A selection: hits, their analogues and other compounds. The true share with any hit is near 1.8%.
CHRM4 agonist: CHRM4 agonism in calcium assay; P08173; CHO-K1 hM4/Gqi5, Fluo-8 calcium fluorescence; vehicle 0%, full acetylcholine response 100%; activation, % at 3 µM; 360,000 compounds, 0.14% hits;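 active = activation above the run mean over all test wells plus 3 SD, cut at about 32% in these data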;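 note: peak over basal fluorescence ratio per well then scaled between controls; 0% = DMSO wells and 100% = acetylcholine at EC100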
Target sequence (P08173 whole entry, looked up): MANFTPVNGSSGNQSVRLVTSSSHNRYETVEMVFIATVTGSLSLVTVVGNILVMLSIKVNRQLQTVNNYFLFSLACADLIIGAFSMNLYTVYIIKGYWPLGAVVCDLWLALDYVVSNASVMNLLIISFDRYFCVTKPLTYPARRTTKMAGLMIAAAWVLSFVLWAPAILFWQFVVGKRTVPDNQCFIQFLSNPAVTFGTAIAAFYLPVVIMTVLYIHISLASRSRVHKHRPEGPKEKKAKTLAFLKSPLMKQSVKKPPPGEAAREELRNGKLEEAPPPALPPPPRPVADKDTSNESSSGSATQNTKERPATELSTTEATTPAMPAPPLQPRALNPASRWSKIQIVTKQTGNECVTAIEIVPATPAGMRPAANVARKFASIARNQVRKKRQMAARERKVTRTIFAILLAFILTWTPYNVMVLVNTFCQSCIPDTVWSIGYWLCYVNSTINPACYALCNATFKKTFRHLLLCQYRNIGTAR
M5 PAM: potentiates acetylcholine response at human M5 receptor; CHO-K1 hM5, Fluo-8 calcium, ACh EC20 PAM; 0% = ACh EC20, 100% = ACh EC100; activation, % at 3 µM; 360,000 compounds, 0.3% hits;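 active = activation above the run cutoff, the mean activation of all test compounds plus 3 SD, cut at about 18% in these data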
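System: CHO-K1 hM5 cells. Reagent: acetylcholine, EC20 level. Compound dosing: single dose, 3 µM nominal final test concentration. Timing: Post-acetylcholine fluorescence recording 140 s. Detection: Fluo-8 calcium fluorescence. Read-out: % activation, ACh-normalized. Benchmarks: ACh EC20 and EC100 wells. Repeats: singlicate, one well per test compound.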
M4 PAM: positive allosteric modulators of human muscarinic M4 receptor. CHO-K1 hM4/Gqi5, Fluo-8 calcium fluorescence, ACh EC20; 0% = ACh EC20, 100% = maximal ACh. activation, % at 3 µM. 360,000 compounds, 0.4% hits. AID 624126;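 active = activation above its plate's cutoff, the mean activation of sample wells plus 3 SD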
M4 antag: blocks acetylcholine activation of human M4 receptor; P08173; CHO-hM4 cells, ACh EC80, Fluo-8 calcium fluorescence; inhibition, % at 3 µM; 360,000 compounds, 0.73% hits; AID 624125;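 active = inhibition above its plate's cutoff, the mean inhibition of sample wells plus 3 SD, cut at about 27% in these data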;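 note: 0% = acetylcholine EC80 with DMSO and 100% = DMSO without agonist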
M5 antag: CHRM5 antagonism in calcium assay | CHO-hM5 cells, Fluo-8 calcium fluorescence, ACh EC80 | AID 624040 | inhibition, % at 3 µM | 360,000 compounds, 0.59% hits | P08912;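 active = inhibition above a per-plate cutoff, the mean of that plate's test compounds plus 3 SD, cut at about 27% in these data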;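 note: 0% = acetylcholine EC80 with DMSO and 100% = DMSO without agonist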
CHRM5 agonist: CHRM5 agonism in calcium assay. P08912. CHO-K1 hM5 cells, Fluo-8 calcium fluorescence; 0% DMSO wells, 100% maximal acetylcholine response. activation, % at 3 µM. 360,000 compounds, 0.19% hits. AID 624037;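 active = activation above the run's mean over test compounds plus 3 SD, cut at about 23% in these data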;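 note: signal is peak over basal fluorescence ratio across the kinetic read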
Active calls of the source: *.

SMILES	CHRM4 agonist	M5 PAM	M4 PAM	M4 antag	M5 antag	CHRM5 agonist
CC1Sc2ccc(S(=O)(=O)N3CCC(C(=O)Nc4ccc(Cl)cc4)CC3)cc2NC1=O (centres undefined)	14	-13	-12	30*	33*	0
Cc1ccc(-c2nc(C=Nc3cccc(C)c3)c(O)o2)cc1	1	18*	5	-9	-1	1
COCCN1C[C@@H](CO)O[C@@H](n2cnc3c(NC4CCC4)ncnc32)C1	0	2	3	6	-4	0
c1ccc(CCn2nnc3ccccc32)cc1	0	-2	-13	10	-1	-1
CCCCNc1c(-c2ccc(OC)c(SC3CCCCC3)c2)nc2ccc(C)cn12	15	-35	-10	78*	40*	-2
COc1ccc(C(=O)C(=O)N2CCN(c3ccc(C)cc3)CC2)cc1OC	4	-1	7	-10	-8	2
COc1cccc(C2SCC(=O)N2c2ccc(Cl)cc2)c1OC (centres undefined)	-3	-20	-36	59*	28*	-8
COC(=O)c1ccc(COc2cc(C)ccc2C)o1	-1	-4	-3	-1	9	-4
NC(=O)c1cnc(Cc2c[nH]c3ccccc23)c(I)c1	13	-5	-2	-24	8	3
C=C1c2ccccc2O[C@H](C(=O)OCC)[C@H]1OC	0	-3	8	-14	1	0
O=S(=O)(Nc1cccc(-c2ccc3nncn3n2)c1)c1cc(F)ccc1F	1	12	-3	11	-7	-4
CCOC(=O)/C(C#N)=C/C1=C(N2CCOCC2)C(C)(C)OCC1	1	2	5	-5	7	0
CC(C)OC(=O)c1cc(C(=O)c2cc(F)ccc2O)coc1=N	0	13	16	6	-6	13
Cc1ccc(CC2C(=O)N(CC(=O)O)C(=O)C2C)cc1 (centres undefined)	1	-1	15	29*	3	1
O=C(NC(Cc1ccccc1)C(=O)O)/C(=C\c1ccc(Br)cc1)NC(=O)c1ccc(Br)o1 (centres undefined)	0	6	-4	15	-8	2
CCOC(=O)C1=C(Nc2ccc(OC)cc2)C(N)=NC1=N	0	2	-3	-1	-3	1
CCCCOC(=O)Nc1ccc2c(C)cc(=O)oc2c1	0	-5	30*	-10	0	-3
CC(C)(C)OC(=O)N[C@@H](Cc1ccccc1)c1nnc(SCC(N)=O)o1	0	-1	-12	-7	2	2
O=C(Nc1ccc(F)c(Cl)c1)C1CCCN(C2=NS(=O)(=O)c3ccccc32)C1 (centres undefined)	2	13	24*	-10	-10	0
CC(NC(=O)c1ccccc1)C(=O)OCn1nnc2ccccc2c1=O (centres undefined)	1	20*	12	-14	-8	-4
O=[N+]([O-])c1cc([N+](=O)[O-])c(Oc2ccc(F)cc2F)cc1NN1CCCCC1	3	3	27*	-16	-11	5
COc1ccc(NC(=S)NNc2ccc([N+](=O)[O-])cc2S(=O)(=O)Nc2ccc(C)cc2C)cc1	8	-22	-5	3	34*	0
COc1ccc(S(=O)(=O)Nc2ccccc2C(=O)Nc2nc(-c3ccc(F)cc3)cs2)cc1OC	18	-21	-14	33*	43*	7
COc1ccc(CN([C@H](CO)CC(C)C)S(=O)(=O)N(Cc2ccccc2)[C@H](CO)CC(C)C)cc1	17	-32	-10	41*	18	-1
OC(c1ccc(F)c(F)c1)c1nc(-c2csc3ccccc23)cs1 (centres undefined)	2	-5	9	-7	-1	-1
SMILES	CHRM4 agonist	M5 PAM	M4 PAM	M4 antag	M5 antag	CHRM5 agonist
CCOC(=O)c1ccc(S(=O)(=O)Nc2cc(S(=O)(=O)Nc3ccc(OC)cc3)ccc2O)cc1	0	18*	6	-6	-5	-3
Cc1ccc(OCC(=O)NC(=S)Nc2cccc(C)n2)cc1	-1	6	9	-9	-4	-2
O=NN(CCc1ccncc1)c1ccc(OCc2ccccc2)cc1	13	-25	-11	12	34*	-5
CCCOC1CCCN(C(=O)c2cc(Cl)c(Cl)cc2C(=O)O)C1 (centres undefined)	3	-11	-6	9	5	25*
O=c1c2c(nc3nc(NCc4ccc(Cl)cc4)[nH]n13)CCC2	0	-6	-9	5	-4	-2
O=C(Nc1nnc(-c2cccs2)o1)c1cccc(C(F)(F)F)c1	65*	-16	-3	-4	4	15
COc1ccc(NS(=O)(=O)c2cccc(NC(=O)c3ccc(Cl)nc3)c2)cc1	15	-18	-12	24	35*	5
CCn1c(=O)c2cc(C(=O)NCCN3CCOCC3)sc2c2ccccc21	3	-13	-17	76*	7	0
CC1CN=C(NC2CCCCC2C)S1 (centres undefined)	0	3	-9	27*	1	-5
Cc1sc2nc(CN3CCOCC3)nc(N3CCC(C(N)=O)CC3)c2c1C	4	-14	21*	2	4	1
Cc1cccc(N2CCN(S(=O)(=O)c3ccc(Cl)nc3)CC2C)c1 (centres undefined)	3	-12	1	-8	11	-2
CN(C)CCNc1ncnc2c1ncn2[C@H]1CN(CCc2ccccc2)C[C@@H](CO)O1	0	-6	7	-18	5	4
Cn1ncc(Cl)c1C(=O)N1CCN(c2ccc(Cl)c(Cl)c2)CC1	16	-15	0	-8	29*	2
Cc1cccc(-c2ccc3[nH]c4c(c3c2)CCN2C[C@@H]([C@H](C)OC(=O)Nc3ccccc3C)[C@@H](N(C)C(=O)Nc3ccccc3C)C[C@@H]42)c1	6	1	6	10	0	1
Cc1ccc(/C=C2\CCC3=C2OC(N)=C(C#N)C3c2ccc(C)cc2)cc1 (centres undefined)	15	-28	1	30*	33*	4
CON(C)C(=O)CCN(Cc1ccccc1)C(=O)OC(C)(C)C	2	19*	12	-7	-5	-4
COc1cc(/C=C/C(=O)O)ccc1O	1	-2	-1	-3	0	4
CCN(CC)c1ccc(/C=C2\C(=O)c3ccc(C(=O)O)cc3C2=O)cc1	20	-21	-11	32*	25	32*
COCCN(CC(=O)NC1CCCCC1)C(=O)/C=C/C(=O)c1ccc(OC)cc1O	2	10	-5	18	12	3
CCOC(=O)c1sc(NC(=O)c2ccc(Cl)s2)cc1C	1	-3	4	-2	-1	1
COc1ccc(/C(O)=C2\C(=O)C(=O)N(c3cc(C)on3)C2c2ccc(OC)c(OC)c2)cc1OC (centres undefined)	0	0	1	2	2	-3
O=C(O)Cn1c(C(F)(F)F)nc2ccccc21	1	2	20	32*	0	3
Cc1noc(C)c1COc1ccc(C(=O)Nc2cccnc2)cc1	1	-7	-22	32*	10	-17

Compound activity from PubChem BioAssay.
